Values after ≈ are worked out from the molar mass of the structure shown.
Key:
[1] = system: Streptococcus pneumoniae; test: Antibacterial activity against Streptococcus pneumoniae ATCC 49619 after 18 to 24 hrs by broth microdilution method; type: functional
Procedure, shortened: (§1)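 Strains grown overnight at 35°C on tryptic soy agar; 0.5 McFarland saline suspension diluted in Mueller-Hinton broth, final inoculum 5 × 10⁵ CFU/mL. Twofold serial dilutions, final 0.06 to 32 mg/L, in MHB; incubated 35°C for 18–24h. MIC read visually as lowest concentration preventing growth.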

[2] = system: Staphylococcus aureus; test: Antibacterial activity against vancomycin-resistant Staphylococcus aureus MI after 18 to 24 hrs by broth microdilution method; type: functional
Procedure, shortened: (§2)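 MIC by broth microdilution in Mueller-Hinton broth. Strains grown overnight at 35°C on tryptic soy agar, suspended in saline to 0.5 McFarland, diluted in MHB, final inoculum 5 × 10⁵ CFU/mL. Twofold serial dilutions, final 0.06 to 32 mg/L. Incubated 35°C for 18–24 h. MIC read visually as lowest concentration preventing growth.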

[3] = system: Staphylococcus aureus; test: Antibacterial activity against methicillin-resistant Staphylococcus aureus 494 after 18 to 24 hrs by broth microdilution method; type: functional; procedure, shortened: as §2
[4] = Toxicity in sheep RBC assessed as hemolysis at 25 times MIC after 1 hr; type: cell-based, Ovis aries, Erythrocyte; conditions: sheep red blood cells, read-out: Activity
Procedure, shortened: (§3)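 Sheep RBCs separated from plasma and white cells by centrifugation, washed twice in TBS (10 mM Tris, 150 mM NaCl, pH 7.0), diluted to 1%. Treated with increasing concentrations of compound in DMSO, 37 °C for 1 h, in duplicate. Supernatant absorbance at 414 nm for hemoglobin release; DMSO set as 0%, 1% Triton X as 100% hemolysis.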

[5] = Cytotoxicity against mouse NIH/3T3 cells after 24 hrs by MTS assay; type: cell-based, NIH3T3; conditions: read-out: LD50
Procedure, shortened: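 NIH-3T3 mouse embryo fibroblasts kept in DMEM with 10% FBS, about 10,000 cells per well, attached overnight. Treated 24 h with 10, 25, 50 or 100 mg/L compound (DMSO) in DMEM/FBS. MTS added in fresh DMEM for 1 h at 37 °C, absorbance at 490 nm. Four replicates, media negative and 5% DMSO positive controls. Viability relative to untreated cells; LD50 by nonlinear regression.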

[6] = system: Klebsiella pneumoniae; test: Antibacterial activity against Klebsiella pneumoniae CEF 3978 after 18 to 24 hrs by broth microdilution method; type: functional; procedure, shortened: as §1
[7] = system: Staphylococcus aureus; test: Antibacterial activity against vancomycin-intermediate Staphylococcus aureus Mu50 after 18 to 24 hrs by broth microdilution method; type: functional; procedure, shortened: as §1
[8] = Therapeutic index, ratio of LD50 for mouse NIH/3T3 cells to MIC for vancomycin-resistant Staphylococcus aureus MI; type: cell-based; conditions: read-out: TI
Procedure, shortened: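 Index computed as LD50 from NIH-3T3 MTS viability (24 h exposure, 10–100 mg/L, nonlinear regression) divided by VRSA MIC from broth microdilution (5 × 10⁵ CFU/mL, 35°C, 18–24 h, visual read).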

[9] = system: Enterococcus faecium; test: Antibacterial activity against vancomycin-resistant Enterococcus faecium 7303 after 18 to 24 hrs by broth microdilution method; type: functional; procedure, shortened: as §2
[10] = system: Klebsiella aerogenes; test: Antibacterial activity against Enterobacter aerogenes CEF 3978 after 18 to 24 hrs by broth microdilution method; type: functional; procedure, shortened: as §1
[11] = system: Escherichia coli; test: Antibacterial activity against Escherichia coli ATCC 25922 after 18 to 24 hrs by broth microdilution method; type: functional; procedure, shortened: as §1
[12] = system: Pseudomonas aeruginosa; test: Antibacterial activity against Pseudomonas aeruginosa ATCC 27853 after 18 to 24 hrs by broth microdilution method; type: functional; procedure, shortened: as §1
[13] = Toxicity in sheep RBC assessed as hemolysis at 50 times MIC after 1 hr; type: cell-based, Ovis aries, Erythrocyte; conditions: sheep red blood cells, read-out: Activity; procedure, shortened: as §3

SMILES	MIC [1]	MIC [2]	MIC [3]	hemolysis at 1 h, 25 times MIC [4]	CC50 at 24 h [5]	MIC [6]	MIC [7]	selectivity ratio [8]	MIC [9]	MIC [10]	MIC [11]	MIC [12]	hemolysis at 1 h, 50 times MIC [13]
CC(C)C1Cc2sc3[nH]c(=O)n(C/C=C/c4ccc(O)cc4)c(=O)c3c2C(Cc2ccccc2)C1 (stereo unspecified)	32 mg/L (≈ 65.8 µM)	8 mg/L (≈ 16.4 µM)	16 mg/L (≈ 32.9 µM)	7%	42 mg/L (≈ 86.3 µM)	32 mg/L (≈ 65.8 µM)	16 mg/L (≈ 32.9 µM)	5	8 mg/L (≈ 16.4 µM)	32 mg/L (≈ 65.8 µM)	32 mg/L (≈ 65.8 µM)	16 mg/L (≈ 32.9 µM)	
CCOC(=O)c1sc2[nH]c(=O)n(C/C=C/c3ccc(O)cc3)c(=O)c2c1CCc1ccccc1	8 mg/L (≈ 16.8 µM)	2 mg/L (≈ 4.2 µM)	2 mg/L (≈ 4.2 µM)		52 mg/L (≈ 109 µM)	32 mg/L (≈ 67.1 µM)	2 mg/L (≈ 4.2 µM)	26	4 mg/L (≈ 8.39 µM)	16 mg/L (≈ 33.6 µM)	> 32 mg/L	32 mg/L (≈ 67.1 µM)	2%
COc1ccc(/C=C/Cn2c(=O)[nH]c3sc4c(c3c2=O)C(Cc2ccccc2)CC(C(C)C)C4)cc1 (stereo unspecified)	32 mg/L (≈ 63.9 µM)	> 32 mg/L	> 32 mg/L		120 mg/L (≈ 240 µM)	> 32 mg/L	> 32 mg/L	4	> 32 mg/L	32 mg/L (≈ 63.9 µM)	> 32 mg/L	> 32 mg/L	
CCOC(=O)c1sc2[nH]c(=O)n(C/C=C/c3ccc(OC)cc3)c(=O)c2c1CCc1ccccc1	> 32 mg/L	> 32 mg/L	> 32 mg/L		98 mg/L (≈ 200 µM)	> 32 mg/L	> 32 mg/L	3	> 32 mg/L	8 mg/L (≈ 16.3 µM)	> 32 mg/L	> 32 mg/L	
CCOC(=O)c1c(NC(=O)NC/C=C/c2ccc(O[Si](C)(C)C(C)(C)C)cc2)sc2c1C(Cc1ccccc1)CC(C(C)C)C2 (stereo unspecified)	> 32 mg/L	> 32 mg/L	> 32 mg/L			> 32 mg/L	> 32 mg/L		> 32 mg/L	> 32 mg/L	> 32 mg/L	> 32 mg/L	
CCOC(=O)c1sc(NC(=O)NC/C=C/c2ccc(O[Si](C)(C)C(C)(C)C)cc2)c(C(=O)OCC)c1CCc1ccccc1	> 32 mg/L	> 32 mg/L	> 32 mg/L			> 32 mg/L	> 32 mg/L		> 32 mg/L	> 32 mg/L	> 32 mg/L	> 32 mg/L	
CCOC(=O)c1sc(NC(=O)NC/C=C/c2ccc(OC)cc2)c(C(=O)OCC)c1CCc1ccccc1	> 32 mg/L	> 32 mg/L	> 32 mg/L			> 32 mg/L	> 32 mg/L		> 32 mg/L	> 32 mg/L	> 32 mg/L	> 32 mg/L	
CN[C@H](CC(C)C)C(=O)N[C@H]1C(=O)N[C@@H](CC(N)=O)C(=O)N[C@H]2C(=O)N[C@H]3C(=O)N[C@H](C(=O)N[C@H](C(=O)O)c4cc(O)cc(O)c4-c4cc3ccc4O)[C@H](O)c3ccc(c(Cl)c3)Oc3cc2cc(c3O[C@@H]2O[C@H](CO)[C@@H](O)[C@H](O)[C@H]2O[C@H]2C[C@](C)(N)[C@H](O)[C@H](C)O2)Oc2ccc(cc2Cl)[C@H]1O [VANCOMYCIN]	0.5 mg/L (≈ 0.345 µM)								> 32 mg/L			> 32 mg/L	

Source: ChEMBL document CHEMBL1955810, “Thieno[2,3-d]pyrimidinedione derivatives as antibacterial agents” (Eur J Med Chem, 2012)
